These results are taken from ChEMBL document CHEMBL4033797, “Discovery of [ cis-3-({(5 R)-5-[(7-Fluoro-1,1-dimethyl-2,3-dihydro-1 H-inden-5-yl)carbamoyl]-2-methoxy-7,8-dihydro-1,6-naphthyridin-6(5 H)-yl}carbonyl)cyclobutyl]acetic Acid (TAK-828F) as a Potent, Selective, and Orally Available Novel Retinoic Acid Receptor-Related Orphan Receptor γt Inverse …” (J Med Chem, 2018).

The nature of data set [1]: Lipophilicity, log D of the compound at pH 7.4. Type of data set: physicochemical. The following applies: buffer.
The test system of data set [2] is Mus musculus. The experiment in a line: In vivo inverse agonist activity at RORgammat in po dosed C57BL/6 mouse assessed as inhibition of IL-23-induced IL-17A cytokine expression. Type of data set: functional.
Data set [3] can be described thus: Oral bioavailability in mouse at 1 mg/kg administered via cassette dosing. Type of data set: ADME, organism-based. The following applies: in vivo. In short, it runs like this:
(§1)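 Mice received a single oral 1 mg/kg dose in cassette format. Plasma was sampled over 8 h for Cmax, Tmax, AUC0–8h, MRT and oral bioavailability (F). Values are means of three determinations.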

Data set [4] can be described thus: AUC (0 to 8 hrs) in mouse at 1 mg/kg, po administered via cassette dosing. On the set-up: time < 8 hr, dose 1 mg/kg, route oral. To be noted: in vivo. Type of data set: ADME, organism-based. The method in brief:
as §1

The target in data set [5] is T1, Nuclear receptor ROR-beta (Homo sapiens, UniProt Q92753).
T1 sequence (Q92753 whole entry): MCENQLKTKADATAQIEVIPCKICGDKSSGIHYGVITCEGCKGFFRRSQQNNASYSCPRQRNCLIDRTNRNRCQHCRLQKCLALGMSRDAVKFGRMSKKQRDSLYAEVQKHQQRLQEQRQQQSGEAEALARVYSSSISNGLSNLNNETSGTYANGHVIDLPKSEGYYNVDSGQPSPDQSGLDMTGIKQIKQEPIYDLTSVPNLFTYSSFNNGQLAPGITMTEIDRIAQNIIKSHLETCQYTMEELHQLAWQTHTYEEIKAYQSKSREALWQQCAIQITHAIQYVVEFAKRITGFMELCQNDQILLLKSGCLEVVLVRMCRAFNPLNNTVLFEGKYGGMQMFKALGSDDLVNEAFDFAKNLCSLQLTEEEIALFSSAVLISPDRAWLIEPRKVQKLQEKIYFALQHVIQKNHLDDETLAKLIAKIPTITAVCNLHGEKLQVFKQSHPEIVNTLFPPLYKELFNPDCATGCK
The experiment in a line: Inverse agonist activity at human RORbeta expressed in human Jurkat cells assessed as inhibition of transcriptional activity after 10 mins by human IL-17 ROR response element driven-bright-glo luciferase reporter gene assay. Type of data set: cell-based. The method in brief:
(§2)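 Cell-based reporter assay in human Jurkat cells carrying human RORα or RORβ. Inhibition of transcriptional activity was read as luciferase activity and reported as IC50.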
On the technique in general: Reporter assays use an easily measured gene product as a stand-in for the process of interest.

For data set [6], the system named is Mus musculus. The experiment in a line: Anti-inflammatory activity against MOG (35 to 55 residues)-induced EAE C57BL/6 mouse model assessed as inhibition of development of clinical symptoms at 1 mg/kg, administered bid via oral gavage measured after 28 days post Mycobacterium tuberculosis H37Ra/ MOG (35 to 55 residues)/pertussis toxin immunization. To be noted: C57BL/6, po, 672 h. In kind it is functional. In short, it runs like this: (§3)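 Mice immunized with MOG peptide received oral drug in 0.5% methylcellulose vehicle bid for 28 days. EAE clinical score was recorded from day 0 to day 28, along with cumulative clinical score. Groups were 12 MOG-immunized mice per group plus 4 healthy controls, reported as mean ± S.E. Comparison was against vehicle-treated immunized controls by one-tailed Shirley-Williams test (p<0.025).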

Data set [7] can be described thus: Tmax in mouse at 1 mg/kg, po administered via cassette dosing. The following applies: in vivo. Type of data set: ADME, organism-based. The method in brief: as §1
Data set [8] is described as follows: Cmax in mouse at 1 mg/kg, po administered via cassette dosing. Type of data set: ADME, organism-based. More on the design: dose 1 mg/kg, route oral. To be noted: in vivo. In short, it runs like this: as §1
A short description of data set [9]: MRT in mouse at 1 mg/kg, po administered via cassette dosing. Type of data set: ADME, organism-based. To be noted: in vivo. The method in brief: as §1
Data set [10] has as its system Mus musculus. The experiment in a line: Anti-inflammatory activity in activated T cell transfer po dosed mouse colitis model. In kind it is functional, organism-based.
The subject of data set [11] is Mus musculus. The experiment in a line: Anti-inflammatory activity against MOG (35 to 55 residues)-induced EAE C57BL/6 mouse model assessed as inhibition of development of clinical symptoms at 3 mg/kg, administered bid via oral gavage measured after 28 days post Mycobacterium tuberculosis H37Ra/ MOG (35 to 55 residues)/pertussis toxin immunization. To be noted: C57BL/6, po, 672 h. Type of data set: functional. The method in brief:
as §3

Data set [12] concerns Mus musculus. The experiment in a line: Anti-inflammatory activity against IL-23 induced po dosed mouse psoriasis model. Type of data set: functional, organism-based.
Data set [13] has as its system Mus musculus. The experiment in a line: In vivo inverse agonist activity at RORgammat in po dosed C57BL/6 mouse assessed as inhibition of IL-23-induced IL-17A expression administered as bid. Type of data set: functional, organism-based. The method in brief:
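Mice were dosed orally twice daily at 0.3, 1 and 3 mg/kg. IL-17A expression induced by IL-23 was then measured, and an effective dose was derived from the dose–response.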

Data set [14] addresses T2, Nuclear receptor ROR-alpha (Homo sapiens, UniProt P35398).
T2 sequence (P35398 whole entry): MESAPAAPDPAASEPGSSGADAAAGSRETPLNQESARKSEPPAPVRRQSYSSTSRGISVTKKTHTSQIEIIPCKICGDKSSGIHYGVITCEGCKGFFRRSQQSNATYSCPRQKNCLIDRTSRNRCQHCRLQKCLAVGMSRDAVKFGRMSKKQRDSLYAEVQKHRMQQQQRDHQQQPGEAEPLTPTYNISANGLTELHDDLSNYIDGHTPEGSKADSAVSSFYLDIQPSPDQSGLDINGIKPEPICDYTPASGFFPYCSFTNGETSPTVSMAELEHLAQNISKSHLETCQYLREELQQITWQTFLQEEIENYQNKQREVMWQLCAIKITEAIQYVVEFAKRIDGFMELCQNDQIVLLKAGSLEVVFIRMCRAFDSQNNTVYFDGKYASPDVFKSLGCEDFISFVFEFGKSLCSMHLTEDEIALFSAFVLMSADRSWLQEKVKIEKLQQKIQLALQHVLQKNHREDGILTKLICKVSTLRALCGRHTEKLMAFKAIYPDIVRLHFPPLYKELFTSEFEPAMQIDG
The experiment in a line: Inverse agonist activity at human RORalpha expressed in human Jurkat cells assessed as inhibition of transcriptional activity after 10 mins by human IL-17 ROR response element driven-bright-glo luciferase reporter gene assay. In kind it is cell-based. In short, it runs like this:
as §2

Molecules are shown by their SMILES. Calls of active or inactive are those of the source. The calls are words filed in the database; no cut-off is given here.

`COc1ccc2c(n1)CCN(C(=O)N1CC(CC(=O)O)C1)[C@H]2C(=O)Nc1cc(F)c2c(c1)CCC2(C)C` showed a pH-dependent lipophilicity (logD) in [1] of 3.42.
With `COc1ccc2c(c1)CCN(C(=O)CCCC(=O)O)[C@H]2C(=O)Nc1cc(F)c([Si](C)(C)C)c(F)c1`, the inhibition result with Mus musculus [2] is “Dose-dependent effect”. Also, in the data set with Mus musculus [2] (C57BL/6, po), the ED80 is 7.6 mg/kg. The same compound registered a pH-dependent lipophilicity (logD) in data set [1] of 3.96.
In the case of `COc1ccc2c(n1)CCN(C(=O)CCCC(=O)O)[C@H]2C(=O)Nc1cc(F)c2c(c1)CCC2(C)C`, the inhibition result with Mus musculus [2] is “Dose-dependent effect”. The compound further yielded a bioavailability in data set [3] of 58%. The logD in data set [1] was found to be 3.39. Also, in data set [4], the AUC(0-t) at 8 h amounted to 2620 ng·h/mL.
`COc1ccc2c(n1)CCN(C(=O)[C@H]1C[C@@H](CC(=O)O)C1)[C@H]2C(=O)Nc1cc(F)c2c(c1)CCC2(C)C`: the IC50 in data set [5] and in data set [14] was at least 30 µM each time. The inhibition in vivo at 1 mg/kg with Mus musculus [6] is 50%. For the same compound, the time of peak concentration (Tmax) in [7] was 2.3 h. In data set [1], the logD was found to be 3.53. The compound further gave a maximum concentration (Cmax) in data set [8] of 1560 ng/mL. The same compound showed an MRT in data set [9] of 4.1 h. Moreover, the outcome in the data set with Mus musculus [10] and with Mus musculus [12] was Active. Besides, the inhibition in vivo at 3 mg/kg in the data set with Mus musculus [11] was 44%. Besides, in [4], the AUC(0-t) at 8 h was determined as 10100 ng·h/mL. For the same compound, the inhibition result in the data set on Mus musculus [13] is “Dose-dependent effect”.
For the compound `COCC(C)(C)c1c(F)cc(NC(=O)[C@H]2c3ccc(OC)cc3CCN2C(=O)CCCC(=O)O)cc1F`, the bioavailability in [3] was found to be 78%. In data set [1], the pH-dependent lipophilicity (logD) came to 3.16. The AUC(0-t) at 8 h in [4] was determined as 389 ng·h/mL.
Take `COc1ccc2c(n1)CCN(C(=O)C1CN(CC(=O)O)C1)[C@H]2C(=O)Nc1cc(F)c2c(c1)CCC2(C)C`: in [1], the log distribution coefficient (logD) came out at 3.39.
`COc1ccc2c(n1)CCN(C(=O)C[C@H]1C[C@@H](C(=O)O)C1)[C@H]2C(=O)Nc1cc(F)c2c(c1)CCC2(C)C` showed a logD in data set [1] of 3.51.
The compound `COc1ccc2c(n1)CCN(C(=O)[C@H]1C[C@H](CC(=O)O)C1)[C@H]2C(=O)Nc1cc(F)c2c(c1)CCC2(C)C` showed a logD in data set [1] of 3.54.
Consider `COc1ccc2c(n1)CCN(C(=O)C[C@H]1C[C@H](C(=O)O)C1)[C@H]2C(=O)Nc1cc(F)c2c(c1)CCC2(C)C`, for which the pH-dependent lipophilicity (logD) in data set [1] came to 3.49.
`COc1ccc2c(c1)CCN(C(=O)CCCC(=O)O)[C@H]2C(=O)Nc1cc(F)c(C(C)(C)C)c(F)c1` gave a bioavailability in [3] of 62%. In [1], this compound showed a logD of 3.77. Also, the AUC(0-t) at 8 h in [4] came out at 2840 ng·h/mL.
With `COc1ccc2c(c1)CCN(C(=O)CCCC(=O)O)[C@H]2C(=O)Nc1cc(F)c2c(c1)CCC2(C)C`, the inhibition result with Mus musculus [2] was “Dose-dependent effect”. This compound registered a bioavailability in [3] of 91%. Further, the pH-dependent lipophilicity (logD) in data set [1] amounted to 3.37. In addition, the area under the curve AUC(0-t) at 8 h in data set [4] came out at 3440 ng·h/mL.
The compound `COc1ccc2c(n1)CCN(C(=O)[C@H]1C[C@@H](C(=O)O)C1)[C@H]2C(=O)Nc1cc(F)c2c(c1)CCC2(C)C` yielded a logD in data set [1] of 3.39.
As for `COc1ccc2c(n1)CCN(C(=O)CCCC(=O)O)[C@H]2C(=O)Nc1cc(F)c([Si](C)(C)C)c(F)c1`, the bioavailability in [3] worked out at 51%. Moreover, the pH-dependent lipophilicity (logD) in data set [1] came to 4.04. In [4], this compound showed an AUC(0-t) at 8 h of 2880 ng·h/mL.
As to `COc1ccc2c(n1)CCN(C(=O)[C@H]1C[C@H](C(=O)O)C1)[C@H]2C(=O)Nc1cc(F)c2c(c1)CCC2(C)C`, the logD in data set [1] came out at 3.46.

One may read the logD as the decadic logarithm of the distribution of all forms, ionised or not, between an organic phase and buffer at a given pH. A low value points to lower lipophilicity. As a reminder, the bioavailability is dose-corrected exposure relative to a reference, in per cent. Read a low bioavailability as little systemic uptake. The term AUC(0-t) denotes the area under the concentration-time curve up to a stated or last time point. The low end stands for low exposure, the high end for high exposure. As usually defined, the IC50 is the concentration that gives 50% inhibition. As a reminder, the inhibition in vivo is the share of the control response that was lost under treatment. As a reminder, the Tmax is the time at which the peak concentration occurs. Usually Cmax stands for the highest concentration seen after dosing. As usually defined, the MRT is a mean duration of stay, worked out from the concentration-time curve.
